An excerpt weighted towards active compounds, which were near 12% of everything screened.
Autophagy mod: alters autophagy in cells; AID 463193; calls only at 10 µM (by protocol); 190,000 tested, 0.98% active; MEF GFP-LC3 puncta imaging; test concentration mostly 10 µM;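 active means percentage of spot-positive cells more than 3 SD above its plate mean, without a fluorescence outlier flag or 80% toxicity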
CHOP inh: blocks CHOP induction under ER stress; inhibition, % at 10 µM; AID 2732; CHO-K1 CHOP-promoter luciferase, tunicamycin-induced, 15-18 h; 220,000 tested, 3.8% active;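 active means compounds that reduced the stress-induced luciferase reporter signal by more than about 70% of percent inhibition, limit read from the data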
L major viab: inhibitors of Leishmania major promastigote growth | AID 1063 | inhibition, % at 10 µM | 200,000 tested, 9% active | Leishmania major promastigotes, resazurin fluorescence viability; in the data active means inhibition above about 50%;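 further: promastigotes grown with compound for 44 hours at 28 °C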
Dynein cargo inh: dynein cargo transport inhibition; 3617.4 mouse cells, GR-EGFP nuclear translocation imaging; test concentration mostly 20 µM; stimulated with dexamethasone, 1 µM; active compounds read low; z-score, hits read low; 220,000 tested, 0.47% active; AID 1381;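 active means plate z-score of nuclear minus cytoplasmic receptor signal below a set negative limit, without overly bright fluorescence or cell loss, cut at about -3.5 in these data, passing the limit was not always enough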;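 further: z-score of nuclear minus cytoplasmic ring GR-EGFP intensity difference per well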
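Buffer or medium: tet-free medium with charcoal-stripped serum / Also added: dexamethasone agonist, 1.0 µM final, for 30 min / Timing: induction 48 h, compound 1 h, agonist 30 min / Measured by: high-content fluorescence imaging after fixation / Read-out: nuclear-to-cytoplasmic GR-EGFP distribution per well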
b-catenin transl: modulators of beta-catenin nuclear translocation. HeLa beta-catenin nuclear translocation, immunofluorescence imaging. nuclear translocation activity, % at 5 µM. 190,000 tested, 0.3% active;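 active means nuclear translocation activity above 50% at 5 µM, with a well cell count of 50 or more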;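 further: per-cell ratio of nuclear to cytoplasmic median beta-catenin stain intensity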
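Technique: fluorescence imaging of beta-catenin antibody stain plus DAPI / Material: human HeLa cell line / Incubation: compound treatment 24 h, 37°C, 5% CO2 / Read-out basis: % activation of per-cell nuclear versus cytoplasmic median beta-catenin signal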
MT stabilize HCS: microtubule stabilizers in HeLa cells | HeLa tubulin immunostaining HCS, 24 h; share of cells brighter than vehicle mean+2SD | 200,000 tested, 0.83% active | % tubulin-high responders, % at 10 µM;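 active means plate Z-score above 3 for both tubulin-high and condensed-nucleus cell shares, with cell loss under 80%, at 10 µM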;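 further: anti alpha tubulin signal scored within the nucleus-defined area of each cell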
Numbers stand for hits; n = inactive; x = no result given; + = active, no number.

SMILES	Autophagy mod	CHOP inh	L major viab	Dynein cargo inh	b-catenin transl	MT stabilize HCS
O=C(NCCCN1CCOCC1)c1ccc(CSc2ccc(Cl)cc2)cc1	n	n	97	n	n	n
OCCN1CCN(CC(O)COCc2ccc3c(c2)OCO3)CC1 (stereo not given)	n	n	n	n	n	n
Cc1cccc(Cn2ccc(NC(=O)c3ccc4c(c3)OCO4)n2)c1	n	n	59.8	n	x	n
Cc1ccc(OCC(=O)Nc2ccc3c4c(cccc24)CC3)c(C)c1	n	81.7	n	n	x	n
CCCCOc1ccc(NC(=O)Nc2nnc(C)s2)cc1	x	n	x	n	n	x
O=c1c2ccccc2n2c(-c3ccc(C(F)(F)F)cc3)nnc2n1Cc1ccccc1	n	n	n	n	n	n
C/C(=N\NC(=O)CC1N=C(Cc2ccccc2)NNC1=O)c1ccc(C)cc1 (stereo not given)	n	n	n	n	n	30.8
COc1cc(OC)cc(N2C(=O)CSCC2=O)c1	x	n	x	n	n	x
COc1ccc(Nc2nc(Cl)nc(N3CCN(c4ccc(OC)cc4)CC3)n2)cc1	n	93	53	n	n	n
COc1ccc(OC)c(NS(=O)(=O)c2cc(OC)ccc2OC)c1	n	n	86.9	n	n	n
CC(C)c1cccc(C(C)C)c1NC(=O)c1ccccc1	n	n	n	n	n	n
CC1CN(CC(O)COC(c2ccc(Cl)cc2)c2ccc(Cl)cc2)CC(C)O1 (stereo not given)	n	n	67	n	n	n
NC(=O)CC(NC(=O)Cc1ccc(Br)cc1)c1ccc(NC2CCCC2)c([N+](=O)[O-])c1 (stereo not given)	x	84	x	n	n	x
Cc1cc(C)nc(NS(=O)(=O)c2ccc(NC(=O)CCCN3C(=O)c4ccccc4C3=O)cc2)n1	n	n	n	n	n	n
O=C(c1ccccc1F)N1CCC(N2CCCCCC2)CC1	n	n	73	n	n	n
COc1ccccc1C(c1nnnn1Cc1ccco1)N1CCN(c2cccc(C)c2C)CC1 (stereo not given)	n	n	74.2	n	n	n
O=C(Nc1nc2ccccc2s1)c1cc(-c2ccccc2)nn1-c1ccccc1	n	n	93	n	n	n
CCOC(=O)N1CCC(N(CCN(C)C)C(=S)Nc2cc(C)cc(C)c2)CC1	n	n	n	n	n	n
COc1ccc(C)cc1-n1c(=O)c2ccccc2c2ccccc2c1=O	n	n	n	n	n	n
COc1ccc(N(C(=O)c2ccc(Cl)cc2)C2=CC3CCC(C2)N3C)cc1 (stereo not given)	n	n	78.5	n	n	n
Cc1ccc(-c2cc(C(=O)O)n(-c3ccc(S(N)(=O)=O)cc3)n2)cc1	n	n	n	n	n	n
Cc1ccccc1-n1c(C)nnc1SCC(=O)NNC(=O)c1ccccc1	n	n	n	n	n	n
CSc1ccccc1NC(=O)c1ccc(CN2CCOCC2)cc1	n	n	n	n	n	n
CCC(=O)Nc1cccc(NC(=S)NC(=O)c2cc3ccccc3o2)c1	n	94	n	n	n	n
CC(C)Cn1c(N)c(C(=O)COC(=O)c2cnc(Cl)c(Cl)c2)c(=O)n(C)c1=O	n	n	n	n	n	n
SMILES	Autophagy mod	CHOP inh	L major viab	Dynein cargo inh	b-catenin transl	MT stabilize HCS
CCOC(=O)N1CCC(NCCNC(=O)c2ccccc2)CC1	n	n	77.0	n	x	n
COc1ccc(NC(=O)c2ccc3ccccc3n2)cc1S(=O)(=O)Nc1ccccc1Cl	n	n	98	n	n	n
OC1(c2ccccc2)CCN(Cc2ccccc2)CC1	n	n	83	n	n	n
O=C(C1CC=CCC1)N1CCC(CO)(Cc2ccc(Cl)cc2)CC1 (stereo not given)	n	n	n	n	n	n
O=C(O)CSCC(=O)N1CCN(S(=O)(=O)c2ccccc2)CC1	n	n	n	n	n	n
CC(C)N(C(=O)CSc1nnc(-c2cc3ccccc3cc2O)n1Cc1ccco1)C(C)C	n	n	54	n	n	n
CCc1ccccc1NC(=O)CN(C)C(=O)CSc1nnc(Nc2ccc(C)cc2)s1	n	n	72	n	n	n
CCN(CC)S(=O)(=O)c1ccc(N2CCOCC2)c(NS(=O)(=O)c2cc(C(C)(C)C)ccc2C)c1	n	n	93	n	n	n
C/C(=N/NC(=O)CNC(=O)c1ccccn1)c1cccc([N+](=O)[O-])c1	n	n	n	n	n	n
COc1cc(C(C)=O)ccc1OC(=O)c1cc2cccc(OC)c2oc1=O	n	n	n	n	n	n
O=C(Cc1cccs1)N1CCN=C1SCc1ccccc1Cl	n	n	n	n	n	n
COc1ccc(-n2cc(CNCCc3nc(C)cc(C)n3)c(-c3ccccc3Cl)n2)cc1	n	n	n	n	n	n
COc1ccc(OC)c(C2C(C#N)=C(N)Oc3cc(N)ccc32)c1 (stereo not given)	n	n	n	n	n	n
CC(=O)Nc1ccc(NC(=O)Nc2ccc3c(c2)N(C)C(=O)CS3)cc1	n	n	n	n	n	n
CCOC(=O)c1nnn(CC(=O)NC(=O)Nc2ccc(F)cc2)c1C(=O)OCC	n	n	n	n	n	n
CCOC(=O)N1CCC(NS(=O)(=O)c2ccc3c(c2)CCN3C(C)=O)CC1	n	73.0	n	n	n	n
COc1ccc(/C=C2\CCCC3C2=NN(C(=O)CSc2ncn[nH]2)C3c2ccc(OC)cc2)cc1 (stereo not given)	n	n	91	n	x	n
CC(C)N1CCC(N2CCN(Cc3ccc(-c4ccc(Cl)cc4)o3)CC2CCO)CC1 (stereo not given)	n	n	87.5	n	n	n
CCOC(=O)C1CCN(C(=O)c2cc3ccccc3oc2=O)CC1	n	n	n	n	n	n
Cc1cccc(OCC(=O)Nc2ccc(N3CCN(C(=O)c4ccco4)CC3)cc2)c1	n	n	n	n	x	n
Cc1cccc(NC(=O)c2oc(=O)c3ccccc3c2-c2ccccc2)c1C	n	n	80	n	n	n
COC(=O)c1cn(C(=O)c2ccc(C)cc2C)c2ccccc12	n	n	n	n	n	15
COc1cccc(/C(C#N)=C/c2c(-c3ccc(Cl)cc3)nc3c(C)cccn23)c1	n	n	67	n	n	n
COc1ccc(N2C(=O)CC(NCc3ccncc3)C2=O)cc1 (stereo not given)	n	n	n	n	n	n
COc1cccc(-n2nnc3c(=O)n(CC(=O)N4CCC(Cc5ccccc5)CC4)cnc32)c1	n	n	94	n	n	n
Cc1ccc(NC(=O)C(NC2CCCc3ccccc32)c2ccccc2)c([N+](=O)[O-])c1 (stereo not given)	n	n	89.3	n	n	n
Cc1ccc(C)n1-c1ccc(C(=O)NCC2CCCO2)cc1 (stereo not given)	n	n	n	n	n	n
CS(=O)(=O)Nc1nnc(SCC(=O)N(c2ccccc2)c2ccccc2)s1	n	n	n	n	n	n
OC(COc1ccc2c(c1)OCO2)CN1CCN(c2ccc(F)cc2)CC1 (stereo not given)	n	n	53	n	n	n

Assay outcomes (PubChem)
